Assay results published in ChEMBL document CHEMBL1140409, “Discovery of potent, nonsystemic apical sodium-codependent bile acid transporter inhibitors (Part 2)” (J Med Chem, 2005).

How the values were obtained:
[1] = Maximum biliary concentration (dissolved in aqueous Tween-80) was determined on intragastric administration at 5-0.04 mg/kg in […] of rat gavage model; format: ADME, organism-based, Bile; set-up: dose 0.04 mg/kg, route […]; settings: […] (blood), po
[2] = Amount (dissolved in aqueous Tween-80) in bile of rat was determined by fecal bile acid content for 45 min in a 37 degree C; format: ADME, tissue-based, Feces; set-up: concentration or dose not given beside the values; settings: in vivo, 0.75 h
Method in brief: (§1)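 Male Wistar rats (275–300 g) were gavaged once each morning for 4 days at 5, 0.2 or 0.04 mpk in aqueous 0.2% (v/v) Tween-80 (2 mL/kg). Feces from the final 48 h were homogenized in twice their weight of water. Homogenate was diluted in butanol/water (2:0.6), extracted 45 min at 37 °C, centrifuged, and bile acids (μmol/day) measured enzymatically. Scores compared against a reference analogue at 0.04 mg/kg.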

[3] = biological target: T1, Ileal sodium/bile acid cotransporter (Homo sapiens, UniProt Q12908); assay: In vitro inhibition of ASBT mediated uptake of [14C]taurocholate (5 uM) in baby hamster cells expressing human IBAT; format: cell-based
T1 sequence (Q12908 whole entry): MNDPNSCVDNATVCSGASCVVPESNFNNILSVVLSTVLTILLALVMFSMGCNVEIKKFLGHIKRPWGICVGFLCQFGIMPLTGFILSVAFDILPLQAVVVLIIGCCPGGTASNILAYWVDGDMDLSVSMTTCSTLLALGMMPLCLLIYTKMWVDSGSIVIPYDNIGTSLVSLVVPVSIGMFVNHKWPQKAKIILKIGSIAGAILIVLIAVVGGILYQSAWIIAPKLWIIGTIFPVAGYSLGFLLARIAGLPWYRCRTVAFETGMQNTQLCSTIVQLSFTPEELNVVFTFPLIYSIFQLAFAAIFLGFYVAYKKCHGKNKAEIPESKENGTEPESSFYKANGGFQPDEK

[4] = Efficacy to increase fecal bile acid excretion; ++ is even more effective; format: ADME, tissue-based, Feces; settings: rat; method in brief: as §1
[5] = Maximum biliary concentration (dissolved in aqueous Tween-80) was determined on intragastric administration at 5-0.04 mg/kg in portal vein of rat gavage model; format: ADME, organism-based, Bile; set-up: dose 0.04 mg/kg, route […]; settings: po
[6] = Efficacy to increase fecal bile acid excretion; + is more efficacious; format: ADME, tissue-based, Feces; settings: rat; method in brief: as §1

Row | Cmax [1] [ng/mL] | Activity [2] [%] | IC50 [3] [nM] | Efficacy [4] | Cmax [5] [ng/mL] | Efficacy [6] | Structure (SMILES)
1 | 960 | 15.04 | 27 |  |  |  | CCCCC1(CCCC)CS(=O)(=O)c2ccc(N(C)C)cc2[C@@H](c2ccc(OCC(=O)O)cc2)[C@H]1O
2 |  | 0.03 | 1 | Even more effective |  |  | CCCCC1(CCCC)CS(=O)(=O)c2ccc(N(C)C)cc2[C@@H](c2ccc(OCc3ccc(C[n+]4ccccc4)cc3)cc2)[C@H]1O
3 | 5100 | 3.3 | 8.5 | Even more effective | 1100 |  | CCCCC1(CCCC)CS(=O)(=O)c2ccc(N(C)C)cc2[C@@H](c2ccc(OCCCCC(=O)O)cc2)[C@H]1O
4 |  | 0.17 | 4 |  |  | More efficacious than analogue 2 | CCCCC1(CCCC)CS(=O)(=O)c2ccc(N(C)C)cc2[C@@H](c2ccc(OCc3cccc(CN(CC(=O)O)CC(=O)O)n3)cc2)[C@H]1O
